Measured values reported in ChEMBL document CHEMBL1671680, “Pradimicin S, a highly soluble nonpeptidic small-size carbohydrate-binding antibiotic, is an anti-HIV drug lead for both microbicidal and systemic use” (Antimicrob Agents Chemother, 2010).
Activity calls are given as the source filed them. The calls are words filed in the database; no cut-off is given here.

How the values were obtained:
PBMC [1] = test: Immunostimulatory activity against human PBMC assessed as eotoxin production at 22 uM after 72 hrs; type: functional, cell-based
Outline: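 In three independent experiments, PBMCs and PHA-blasts from three donors were cultured with compound for 72 h. Supernatants were analysed with a bead-based 27-plex human cytokine immunoassay covering interleukins, chemokines, growth factors, IFN-γ and TNF-α.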

PBMC [2] = test: Immunostimulatory activity against human PBMC assessed as MIP-1beta production at 21 uM after 72 hrs; type: functional, cell-based
Outline: (§1)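 Unstimulated PBMCs and PHA-blasts from three donors, in three independent experiments, cultured with test compound at 20 μg/ml (21 or 22 μM). Supernatants collected after 72 h. The cytokine profile was read on a Bio-Plex 27-plex human cytokine bead immunoassay, using beads coupled to cytokine-specific monoclonal antibodies and run per the kit instructions.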

[3] = system: Human immunodeficiency virus 1; test: Antiviral activity against HIV-1 3B infected in human HUT78 cells assessed as prevention of syncytium formation between persistently HIV-1 3B-infected HUT-78 cells and uninfected SupT1 cells after 3 to 4 days by ELISA; type: functional, organism-based; details: Human immunodeficiency virus 1, 3B, SUP-T1
PBMC [4] = test: Immunostimulatory activity against human PBMC assessed as IL-2 production at 21 uM after 72 hrs; type: functional, cell-based; outline: as §1
PBMC [5] = test: Immunostimulatory activity against human PBMC assessed as MIP-1alpha production at 21 uM after 72 hrs; type: functional, cell-based; outline: as §1
PBMC [6] = test: Immunostimulatory activity against human PBMC assessed as PDGF production at 22 uM after 72 hrs; type: functional, cell-based; outline: as §1
[7] = system: Human immunodeficiency virus 1; test: Antiviral activity against X4 tropic HIV-1 3B infected in human PBMC assessed as inhibition of viral replication […] by ELISA; type: functional, organism-based; details: Human immunodeficiency virus 1, 3B
Outline: (§2)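 PBMCs from healthy donors were stimulated with PHA (2 μg/ml) for 3 days, then seeded at 0.5 × 10^6 cells/well in RPMI 1640 with 10% FCS, IL-2 (25 U/ml) and compound. Virus was added at a final 250 pg p24/ml. Supernatant was taken at day 12 for p24 antigen ELISA.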

[8] = system: Human immunodeficiency virus 1; test: Binding affinity to HIV-1 HXB2 gp41 after 6 mins by SPR analysis
[9] = system: Human immunodeficiency virus 1; test: Ratio of EC90 to EC50 for X4 tropic HIV-1 Bal infected in human PBMC; type: functional; details: in the assay text read “R5 tropic” for “X4 tropic”
Outline: (§3)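 PBMCs from healthy donors were PHA-stimulated (2 μg/ml, 3 days, 37°C), then seeded at 0.5 × 10^6 per well with compound dilutions in RPMI 1640 with 10% FCS and IL-2 (25 U/ml). Virus was added at 250 pg p24 or p27/ml final. On day 12, supernatant HIV-1 p24 or HIV-2 p27 was measured by ELISA, giving EC50 and EC90.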

PBMC [10] = test: Immunostimulatory activity against human PBMC assessed as IP-10 production at 22 uM after 72 hrs; type: functional, cell-based; outline: as §1
PBMC [11] = test: Immunostimulatory activity against human PBMC assessed as MIP-1alpha production at 22 uM after 72 hrs; type: functional, cell-based; outline: as §1
[12] = system: Human immunodeficiency virus 1; test: Antiviral activity against HIV-1 3B infected in human MT4 cells assessed as inhibition of virus-induced cytopathicity after 7 days by trypan blue staining; type: functional, organism-based; details: Human immunodeficiency virus 1, 3B, MT4, 168 h
PBMC [13] = test: Immunostimulatory activity against human PBMC assessed as suppression of IL-2 production at 22 uM after 72 hrs; type: functional; outline: as §1
PBMC [14] = test: Immunostimulatory activity against human PBMC assessed as IL-4 production at 21 uM after 72 hrs; type: functional, cell-based; outline: as §1
PBMC [15] = test: Immunostimulatory activity against human PBMC assessed as VEGF production at 21 uM after 72 hrs; type: functional, cell-based; outline: as §1
[16] = system: Human immunodeficiency virus 1; test: Antiviral activity against X4 tropic HIV-1 Bal infected in human PBMC assessed as inhibition of viral replication […] by ELISA; type: functional, organism-based; details: Human immunodeficiency virus 1, Bal; outline: as §2
[17] = system: Human immunodeficiency virus 1; test: Antiviral activity against compound pretreated X4 tropic HIV-1 3B infected in human Raji cells expressing DC-SIGN gene assessed as prevention of syncytium formation between persistently HIV-1 3B-infected Raji cells and uninfected human C8166 cells after 42 hrs by microscopic analysis; type: functional, organism-based; details: Human immunodeficiency virus 1, 3B
Outline: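 Compound-pretreated virus captured by Raji/DC-SIGN cells for 60 min at 37°C, washed, then 200 μl mixed with 2 × 10^5 C8166 cells (further 5-fold dilution) and incubated 36–48 h at 37°C; syncytium formation scored microscopically.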

PBMC [18] = test: Immunostimulatory activity against human PBMC assessed as IL-15 production at 21 uM after 72 hrs; type: functional, cell-based; outline: as §1
[19] = system: Human immunodeficiency virus 1; test: Ratio of EC90 to EC50 for R5 tropic HIV-1 clade F isolate BZ163 infected in human PBMC; type: functional; outline: as §3
PBMC [20] = test: Immunostimulatory activity against human PBMC assessed as suppression of IL-2 production at 21 uM after 72 hrs; type: functional; outline: as §1
[21] = Cytotoxicity against human thymidine kinase-negative OST cells after 3 to 4 days; type: cell-based
PBMC [22] = test: Immunostimulatory activity against human PBMC assessed as IL-6 production at 21 uM after 72 hrs; type: functional, cell-based; outline: as §1
[23] = Cytotoxicity against human Molt4 cells after 3 to 4 days; type: cell-based; details: MOLT-4 cells
Outline: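 Cells seeded at 20,000–75,000 per well with compound dilutions, incubated 3–4 days at 37°C, and counted on a Coulter particle counter; CC50 is the concentration inhibiting proliferation by 50%.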

PBMC [24] = test: Immunostimulatory activity against human PBMC assessed as suppression of RANTES production at 22 uM after 72 hrs; type: functional
[25] = system: Human immunodeficiency virus 1; test: Antiviral activity against HIV-1 3B infected in human C8166 cells assessed as inhibition of virus-induced cytopathicity after 3 to 4 days by microscopic analysis; type: functional, organism-based; details: Human immunodeficiency virus 1, 3B
Outline: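 CEM or C8166 cells at 5 × 10^5/ml infected with HIV-1 at 100 CCID50 per ml, then mixed 1:1 with compound dilutions and held at 37°C for 3–4 days. Giant cells were counted microscopically at ×100 against untreated infected cultures. EC50 is the concentration cutting syncytium formation by 50%.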

PBMC [26] = test: Immunostimulatory activity against human PBMC assessed as MCP-1 production at 22 uM after 72 hrs; type: functional, cell-based; outline: as §1
[27] = system: Human immunodeficiency virus 1; test: Binding affinity to HIV-1 HXB2 gp41 assessed as association rate constant after 6 mins by SPR analysis in presence of 10 mM CaCl2
PBMC [28] = test: Immunostimulatory activity against human PBMC assessed as IL-4 production at 22 uM after 72 hrs; type: functional, cell-based; outline: as §1
[29] = Binding affinity to HIV-1 HXB2 gp41 after 6 mins by SPR analysis in presence of 10 mM CaCl2; design: species or system Human immunodeficiency virus 1
[30] = Antiviral activity against SIV mac251 infected in human MT4 cells assessed as inhibition of virus-induced cytopathicity after 7 days by trypan blue staining; type: functional, cell-based, Simian immunodeficiency virus - mac; details: Simian immunodeficiency virus, 251, MT4, 168 h
Outline: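 MT-4 cells (5 × 10^5/ml) infected with SIV at 100 CCID50/ml, mixed 1:1 with compound dilutions, incubated at 37°C; viable cells in infected and mock-infected cultures counted by trypan blue; EC50 and CC50 are concentrations reducing viable cell number by 50% in each.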

PBMC [31] = test: Immunostimulatory activity against human PBMC assessed as IL-13 production at 22 uM after 72 hrs; type: functional, cell-based; outline: as §1

Row | Structure (SMILES) | Activity (PBMC [1]) | Activity (PBMC [2]) | EC50 [3] [µM] | Activity (PBMC [4]) | Activity (PBMC [5]) | Activity (PBMC [6]) | EC50 [7] [µM] | Activity [8] | Ratio [9] | Activity (PBMC [10]) | Activity (PBMC [11]) | EC50 [12] [µM] | fold change (FC) (PBMC [13]) | Activity (PBMC [14]) | Activity (PBMC [15]) | EC50 [16] [µM] | EC50 [17] [µM] | Activity (PBMC [18]) | Ratio [19] | fold change (FC) (PBMC [20]) | other results
1 | CN[C@@H]1[C@H](O[C@@H]2OC[C@@H](O)[C@H](O)[C@H]2O)[C@@H](O)[C@H](O[C@H]2c3cc(C)c(C(=O)N[C@H](C)C(=O)O)c(O)c3-c3c(cc4c(c3O)C(=O)c3cc(OC)cc(O)c3C4=O)[C@@H]2O)O[C@@H]1C [PRADIMICIN A] | inactive | inactive | 3.4 | inactive | inactive | inactive | 2.6 | inactive | 2 | inactive | inactive | 5.2 | 4 | inactive | inactive | 2.2 | 3.4 | inactive | 2 | 4 | CC50 [21]: > 50 µM; Activity (PBMC [22]): inactive; CC50 [23]: > 50 µM; fold change (FC) (PBMC [24]): 4; EC50 [25]: 2.6 µM; Activity (PBMC [26]): inactive; Ka [27]: 1.96 ×10³ /M/s; Activity (PBMC [28]): inactive; Kd [29]: 14.9 µM; EC50 [30]: 5 µM; Activity (PBMC [31]): inactive
2 | CN[C@@H]1[C@H](O[C@@H]2O[C@H](CO)[C@@H](O)[C@H](OS(=O)(=O)O)[C@H]2O)[C@@H](O)[C@H](O[C@H]2c3cc(C)c(C(=O)N[C@H](C)C(=O)O)c(O)c3-c3c(cc4c(c3O)C(=O)c3cc(OC)cc(O)c3C4=O)[C@@H]2O)O[C@@H]1C [PRADIMICIN S] | inactive | inactive | 6 | inactive | inactive | inactive | 8.5 | inactive | 2 | inactive | inactive | 5 | 4 | inactive | inactive | 5.3 | 7.1 | inactive | 2 | 4 | CC50 [21]: > 230 µM; Activity (PBMC [22]): inactive; CC50 [23]: > 230 µM; fold change (FC) (PBMC [24]): 4; EC50 [25]: 5.1 µM; Activity (PBMC [26]): inactive; Ka [27]: 2.73 ×10³ /M/s; Activity (PBMC [28]): inactive; Kd [29]: 9.93 µM; EC50 [30]: 8.1 µM; Activity (PBMC [31]): inactive
